Experimental data collected from several papers.
Lines come from different studies, so protocols differ.
Target: Mitogen-activated protein kinase kinase kinase kinase 4 (MAP4K4, Homo sapiens, UniProt O95819)

Compound	observed	technique	tested at	remaining binding
CN(C)c1ncc(F)c(-c2cnn3ncccc23)n1	binding	–	1 µM	100%
O=C(NCCCN1CCOCC1)c1ccc(Nc2nccc(-c3cc4ccccc4s3)n2)cc1	binding	competition with immobilised ligand	1 µM	100%
O=C1CCc2cc(Nc3cc(OC4CCOCC4)c([N+](=O)[O-])cc3Cl)ccc2N1	cell-free assay	competition with immobilised ligand	1 µM	100%
N[C@H]1CCN(c2nccc(-c3cnn4ncccc34)n2)C1	binding	–	1 µM	100%
COc1cnc(Nc2cccc(S(N)(=O)=O)c2)nc1N1CCN(c2ccccc2)C(=O)C1	binding	competition with immobilised ligand	1 µM	100%
FC(F)(F)Oc1cccc(-c2cnc3ccc(-c4ccncc4)nn23)c1	cell-free assay	competition with immobilised ligand	5 µM	49%
Cc1cnn2ncc(-c3ccnc(N(C)C)n3)c2c1	binding	–	1 µM	100%
O=C(NCC1CCOCC1)c1n[nH]cc1NC(=O)c1c(F)cccc1F	binding	competition with immobilised ligand	1 µM	91%
Cc1nccc(COC(=O)N2C[C@@H]3[C@@H](CNC(=O)c4ccc5[nH]nnc5c4)[C@@H]3C2)n1	cell-free assay	competition with immobilised ligand	1 µM	99%
COc1cnc(Nc2cccc(S(N)(=O)=O)c2)nc1N1CCN(c2ccccc2)CC1	binding	competition with immobilised ligand	1 µM	87%
O=C(c1ccc(Nc2ncc(Cl)c(-c3cc4ccccc4s3)n2)cc1)N1CCC(N2CCCC2)CC1	binding	competition with immobilised ligand	1 µM	34%
CN(CCCC(F)(F)F)c1nccc(-c2cnn3ncccc23)n1	binding	–	1 µM	100%
COc1ncc2cc3ccccc3nc2c1C#N	cell-free assay	competition with immobilised ligand	5 µM	91%
C[C@H](c1cccc(C#N)c1)n1cc(Cl)cc(C(N)=O)c1=N	cell-free assay	competition with immobilised ligand	1 µM	100%
CCN1CCN(Cc2ccc(C(=O)Nc3ccc(C)c(Oc4ccc5c(c4)CC(=O)N5)c3)cc2C(F)(F)F)CC1	binding	competition with immobilised ligand	1 µM	88%
FC(F)(F)c1ccc2c(c1)nc(-c1cccnc1)n2C1CC1	cell-free assay	competition with immobilised ligand	1 µM	100%
O=C(c1ccc(Nc2nccc(-c3cc4ccccc4s3)n2)cc1)N1CCC(N2CCCC2)CC1	binding	competition with immobilised ligand	1 µM	40%
c1cnn2ncc(-c3ccnc(N4CCC45COC5)n3)c2c1	binding	–	1 µM	77%
CS(=O)(=O)NCC[C@H](NC(=O)c1cncc2c1cnn2-c1ccc(F)cc1)c1ccnc(S(C)(=O)=O)c1	cell-free assay	competition with immobilised ligand	1 µM	86%
C[C@H]1CCN(c2nccc(-c3cnn4ncccc34)n2)C1	binding	–	1 µM	98%
CCCOc1ccc([C@H]2[C@H](C(=O)O)[C@@H](c3ccc4c(c3)OCO4)CN2CC(=O)Nc2c(CC)cccc2CC)cc1	cell-free assay	competition with immobilised ligand	1 µM	90%
